Data set [1] has as its system MCF7. Put plainly: Cytotoxicity against human MCF7 cells after 48 hrs by MTT assay. It is filed as functional, cell-based. As to conditions: MCF7, 48 h. In outline: (§1)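 MTT viability read after 48 h exposure of three breast cancer lines and non-tumorigenic MCF-10A breast cells; IC50 reported as mean ± SD from at least three independent experiments. Butyl-TPP and tamoxifen run alongside as references. Sulforhodamine B assay used as a cross-check.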

In data set [2] the test system is MCF-10A. The data set is described as follows: Cytotoxicity against human MCF-10A cells after 48 hrs by MTT assay. It is filed as cell-based. In outline: as §1
Background: Tetrazolium dyes change colour on reduction, which living cells bring about.

The subject of data set [3] is SK-BR-3. The data set is described as follows: Cytotoxicity against human SK-BR-3 cells after 48 hrs by MTT assay. The format is functional, cell-based. As to conditions: SK-BR-3, 48 h. In outline: as §1
For data set [4], the system named is MDA-MB-231. Put plainly: Cytotoxicity against human MDA-MB-231 cells after 48 hrs by MTT assay. It is filed as functional, cell-based. The conditions noted are these: MDA-MB-231, 48 h. In outline: as §1
A short description of data set [5]: Stability of compound in methanol-water after 3 days by HPLC-MS analysis. The format is physicochemical. As to conditions: 72 h; time 3 day.
Data set [6] can be described thus: Drug uptake in human MDA-MB-231 cells assessed as blue fluorescence at 8 uM measured after 0.5 to 1.5 hrs by flow cytometric analysis. The format is ADME, cell-based. As to conditions: mda-mb-231, 8 µM, TDE = time-dependent effect, time 0.5-1.5 hrs. In outline: (§2)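 Uptake read from native blue fluorescence (λex ~420, λem ~475 nm) by flow cytometry as geometric mean intensity. Dose series read after 2 h. Time course run at 8 μM over several durations. Mean ± SD, n = 3.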

Data set [7] is described as follows: Drug uptake in human MDA-MB-231 cells assessed as blue fluorescence after 2 hrs by flow cytometric analysis. The format is ADME, cell-based. As to conditions: mda-mb-231, 2 h, dose 1-16 µM. The method, boiled down: as §2
Background: A flow cytometer gives signals particle by particle.

For data set [8], the system named is MDA-MB-231. Put plainly: Induction of apoptosis in human MDA-MB-231 cells assessed as early apoptotic cells at 4 uM incubated for 48 hrs by Annexin V-FITC/PI staining based flow cytometric analysis (reference value: 2.08 %). The format is functional.
Data set [9] has as its system MDA-MB-231. The data set is described as follows: Induction of mitochondrial membrane depolarization in human MDA-MB-231 cells at 2 to 8 uM preincubated with BSO for 24 hrs followed by compound addition by flow cytometric analysis. The format is functional. The conditions noted are these: dose 2-8 µM. In outline:
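MDA-MB-231 cells pretreated with 50 μM buthionine sulfoximine for 24 h to deplete GSH, then exposed to compound. Mitochondrial membrane potential determined by flow cytometry. Mean ± SD, n = 3.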

Data set [10] deals with MDA-MB-231. The data set is described as follows: Induction of mitochondrial membrane potential loss in human MDA-MB-231 cells assessed as TMRE high cells at 8 uM after 24 hrs by TMRE staining based flow cytometric analysis (reference value: 1.79%). The format is functional.
Data set [11] deals with MDA-MB-231. The data set is described as follows: Induction of cell death in human MDA-MB-231 cells assessed as reduction in cell viability at 2 to 8 uM preincubated with BSO for 24 hrs followed by compound addition and measured after 24 hrs MTT assay. It is filed as functional. As to conditions: dose 2-8 µM. The method, boiled down:
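MDA-MB-231 cells pretreated with buthionine sulfoximine (50 μM, 24 h) to deplete GSH, then exposed to test compound for a further 24 h. Viability read by MTT. Means ± SD, n = 3.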

The subject of data set [12] is MDA-MB-231. Put plainly: Induction of mitochondrial membrane potential loss in human MDA-MB-231 cells after 24 hrs by TMRE staining based flow cytometric analysis. The conditions noted are these: dose 2-8 µM. It is filed as functional, cell-based.
Data set [13] has as its system MDA-MB-231. The data set is described as follows: Induction of apoptosis in human MDA-MB-231 cells assessed as late apoptotic or necrotic cells at 2 uM incubated for 48 hrs by Annexin V-FITC/PI staining based flow cytometric analysis (reference value: 3.51 %). It is filed as functional.
The test system of data set [14] is MDA-MB-231. Put plainly: Inhibition of TrxR activity in human MDA-MB-231 cell mitochondrial extracts at 10 uM incubated for 4 hrs. The conditions noted are these: Mitochondria. In outline: (§3)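 MDA-MB-231 cells treated with 10 μM compound for 4 h. Total-cell and mitochondrial extracts assayed for TrxR activity with a micro oxidized thioredoxin reductase kit. Mean ± SD, n = 3.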

Data set [15] relates to MDA-MB-231. Put plainly: Induction of ROS generation in human MDA-MB-231 cells after 6 hrs by DCFH-DA staining based flow cytometric analysis. It is filed as functional, cell-based. In outline:
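MDA-MB-231 cells treated for 6 h, then intracellular ROS probed with DCFH-DA. Geometric mean fluorescence measured by flow cytometry. Mean ± SD, n = 3.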

Data set [16] has as its system MDA-MB-231. The data set is described as follows: Down regulation of TrxR expression in human MDA-MB-231 cells incubated for 48 hrs by Western blot analysis. The format is functional, cell-based. As to conditions: dose 2-8 µM. In outline:
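MDA-MB-231 cells exposed at 2, 4 and 8 μM for 48 h. TrxR2 protein detected by Western blot and quantified by gray-value scanning. Mean ± SD, n = 3.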

Data set [17] relates to MDA-MB-231. The data set is described as follows: Induction of mitochondrial membrane potential loss in human MDA-MB-231 cells assessed as TMRE low/caspase low cells at 2 uM after 24 hrs by TMRE staining based flow cytometric analysis (reference value: 98.21%). It is filed as functional.
The test system of data set [18] is MDA-MB-231. The data set is described as follows: Induction of cell death in human MDA-MB-231 cells assessed as reduction in cell viability preincubated with CsA for 2 hrs followed by compound addition and measured after 48 hrs by MTT assay. The format is functional, cell-based. The method, boiled down:
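MDA-MB-231 cells pre-incubated 2 h with cyclosporin A (2 and 4 μM), then exposed to compound for 48 h. Viability read by MTT. Mean ± SD, n = 3.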

Data set [19] has as its system MDA-MB-231. Put plainly: Induction of apoptosis in human MDA-MB-231 cells assessed as early apoptotic cells at 8 uM incubated for 48 hrs by Annexin V-FITC/PI staining based flow cytometric analysis (reference value: 2.08 %). It is filed as functional.
Data set [20] concerns MDA-MB-231. The data set is described as follows: Induction of mitochondrial membrane potential loss in human MDA-MB-231 cells assessed as TMRE low/caspase low cells at 8 uM after 24 hrs by TMRE staining based flow cytometric analysis (reference value: 98.21%). The format is functional.
Data set [21] relates to MDA-MB-231. The data set is described as follows: Inhibition of TrxR activity in human MDA-MB-231 cells at 10 uM incubated for 4 hrs. The format is cell-based. The method, boiled down: as §3
Data set [22] deals with MDA-MB-231. The data set is described as follows: Induction of mitochondrial membrane potential loss in human MDA-MB-231 cells assessed as TMRE low/caspase low cells at 4 uM after 24 hrs by TMRE staining based flow cytometric analysis (reference value: 98.21%). The format is functional.
For data set [23], the system named is MDA-MB-231. The data set is described as follows: Induction of apoptosis in human MDA-MB-231 cells assessed as early apoptotic cells at 2 uM incubated for 48 hrs by Annexin V-FITC/PI staining based flow cytometric analysis (reference value: 2.08 %). The format is functional.
Data set [24] in a line: Drug localization in mitochondria of human MDA-MB-231 cells at 1 uM incubated for 30 mins by MTDR staining based laser confocal microscopic analysis. It is filed as ADME. As to conditions: mda-mb-231, 0.5 h.
Data set [25] concerns MDA-MB-231. Put plainly: Induction of apoptosis in human MDA-MB-231 cells assessed as late apoptotic or necrotic cells at 8 uM incubated for 48 hrs by Annexin V-FITC/PI staining based flow cytometric analysis (reference value: 3.51 %). The format is functional.
For data set [26], the system named is MDA-MB-231. Put plainly: Induction of mitochondrial membrane potential loss in human MDA-MB-231 cells assessed as TMRE high cells at 2 uM after 24 hrs by TMRE staining based flow cytometric analysis (reference value: 1.79%). The format is functional.
Data set [27] relates to MDA-MB-231. Put plainly: Induction of apoptosis in human MDA-MB-231 cells assessed as late apoptotic or necrotic cells at 4 uM incubated for 48 hrs by Annexin V-FITC/PI staining based flow cytometric analysis (reference value: 3.51 %). The format is functional.
Data set [28] has as its system MDA-MB-231. The data set is described as follows: Induction of mitochondrial membrane potential loss in human MDA-MB-231 cells assessed as TMRE high cells at 4 uM after 24 hrs by TMRE staining based flow cytometric analysis (reference value: 1.79%). The format is functional.
Data set [29] can be described thus: Drug localization in mitochondria of human MDA-MB-231 cells at 1 uM incubated for 30 mins in presence of CCCP by MTDR staining based laser confocal microscopic analysis. It is filed as ADME. As to conditions: mda-mb-231, 0.5 h.

Each structure is given as a SMILES string. Activity calls are given as the source filed them. The calls are words filed in the database; no cut-off is given here.

Regarding `CCCCNC(=O)c1cc2ccc(N(CC)CC)cc2oc1=O`, the IC50 in data set [1], in [2], in [3] and in data set [4] was above 100 µM each time.

`CCN(CC)c1ccc2cc(C(=O)OCCCC[P+](c3ccccc3)(c3ccccc3)c3ccccc3)c(=O)oc2c1`: the IC50 in data set [1] was 27.8 µM; in data set [2], 83.7 µM; in data set [3], 30.9 µM; in [4], 29.4 µM. Further, the Stabilty result in data set [5] is listed as “Unstable”. Also, the figures for the Drug uptake result in [6] and in data set [7] were “Tde” and “Dose-dependent effect”, respectively.

As to `CCCC[P+](c1ccccc1)(c1ccccc1)c1ccccc1`, the IC50 is 57.4 µM in [1], above 100 µM in [2], above 100 µM in data set [3] and above 100 µM in data set [4].

As to `CCN(CC)c1ccc2cc(C(=O)NCCCC[P+](c3ccccc3)(c3ccccc3)c3ccccc3)c(=O)oc2c1`, the Activity in data set [8] is 6.47%; in data set [9] it was 13%; in [10], 39.37%; in data set [11], 50%; in [12] it was “Dose-dependent effect”; in data set [13], 14.69%. Further, the Activity result in [15] is “Dose-dependent effect”; in data set [17], 78.96%; in data set [19], 1.89%; in data set [20] it was 60.63%; in data set [22], 70.55%; in [23] it was 1.2%. The Activity in [25] turned out to be 65.07%; in data set [26], 21.04%; in data set [27] it was 24.09%; in data set [28], 29.45%. Also, the inhibition result in [14] and in data set [21] was “Active” in each case. Also, the outcome in data set [16] was Active. For the same compound, the outcome in [18] was inactive. Further, the IC50 in data set [1] is 3.26 µM; in data set [2], 45.3 µM; in data set [3] it was 3.46 µM; in [4], 3.03 µM. Besides, in [5], the Stabilty result is recorded as “Stable”. In addition, the Drug uptake result is “Active” in data set [24], “Tde” in data set [6], “Dose-dependent effect” in [7] and “Not Active” in [29].

As to `CCN(Cc1ccccc1)c1ccc2cc(C(=O)NCCCC[P+](c3ccccc3)(c3ccccc3)c3ccccc3)c(=O)oc2c1`, the IC50 in data set [1] is 4.9 µM; in data set [2], 15.1 µM; in data set [3], 2.73 µM; in data set [4], 3.73 µM.

Take `CC/C(=C(\c1ccccc1)c1ccc(OCCN(C)C)cc1)c1ccccc1` [TAMOXIFEN]: the IC50 in [1] is 15.2 µM; in data set [2], above 50 µM.

As usually defined, the IC50 is the concentration that gives 50% inhibition.

For the origin of these results see ChEMBL document CHEMBL4673374, “Synthesis of mitochondria-targeted coumarin-3-carboxamide fluorescent derivatives: Inhibiting mitochondrial TrxR2 and cell proliferation on breast cancer cells” (Bioorg Med Chem Lett, 2021).
